# Assay results published in ChEMBL document CHEMBL3621072, “Design, Virtual Screening, and Synthesis of Antagonists of αIIbβ3 as Antiplatelet Agents” (J Med Chem, 2015).
# Molecular target: T1, Integrin alpha-IIb/beta-3 (Homo sapiens, UniProt P05106+P08514)
# Assay: Inhibition of FITC-labeled fibrinogen binding to integrin alpha2bbeta3 closed form in human washed platelets
# In short: (§1)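 Suspension of washed human platelets; αIIbβ3 binding of fluorescein isothiocyanate-labeled fibrinogen (FITC-Fg) measured, inhibition by test compound expressed as IC50. Pure enantiomers tested.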
# T1 sequence (P05106 27-788 limits assumed): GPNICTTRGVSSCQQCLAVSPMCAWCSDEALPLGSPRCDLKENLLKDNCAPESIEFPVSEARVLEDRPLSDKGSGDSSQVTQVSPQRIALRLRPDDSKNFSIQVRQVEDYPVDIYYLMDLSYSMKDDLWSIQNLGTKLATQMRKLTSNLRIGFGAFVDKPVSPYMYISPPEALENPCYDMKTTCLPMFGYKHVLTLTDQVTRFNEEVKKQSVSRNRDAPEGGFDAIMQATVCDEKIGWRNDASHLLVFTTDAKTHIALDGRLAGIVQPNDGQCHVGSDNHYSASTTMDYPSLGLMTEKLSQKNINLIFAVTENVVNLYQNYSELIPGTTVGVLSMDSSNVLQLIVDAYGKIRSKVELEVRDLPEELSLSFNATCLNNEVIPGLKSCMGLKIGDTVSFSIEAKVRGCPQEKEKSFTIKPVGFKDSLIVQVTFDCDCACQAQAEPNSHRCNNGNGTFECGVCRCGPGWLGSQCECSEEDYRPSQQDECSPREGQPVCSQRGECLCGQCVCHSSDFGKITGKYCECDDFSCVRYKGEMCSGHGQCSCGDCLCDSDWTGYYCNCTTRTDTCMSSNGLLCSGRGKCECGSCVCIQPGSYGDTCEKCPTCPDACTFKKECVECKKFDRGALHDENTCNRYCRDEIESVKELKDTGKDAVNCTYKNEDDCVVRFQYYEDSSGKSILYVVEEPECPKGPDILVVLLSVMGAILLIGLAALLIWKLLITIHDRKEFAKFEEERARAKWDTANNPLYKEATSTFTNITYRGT
# T1 sequence (P08514 32-887 limits assumed): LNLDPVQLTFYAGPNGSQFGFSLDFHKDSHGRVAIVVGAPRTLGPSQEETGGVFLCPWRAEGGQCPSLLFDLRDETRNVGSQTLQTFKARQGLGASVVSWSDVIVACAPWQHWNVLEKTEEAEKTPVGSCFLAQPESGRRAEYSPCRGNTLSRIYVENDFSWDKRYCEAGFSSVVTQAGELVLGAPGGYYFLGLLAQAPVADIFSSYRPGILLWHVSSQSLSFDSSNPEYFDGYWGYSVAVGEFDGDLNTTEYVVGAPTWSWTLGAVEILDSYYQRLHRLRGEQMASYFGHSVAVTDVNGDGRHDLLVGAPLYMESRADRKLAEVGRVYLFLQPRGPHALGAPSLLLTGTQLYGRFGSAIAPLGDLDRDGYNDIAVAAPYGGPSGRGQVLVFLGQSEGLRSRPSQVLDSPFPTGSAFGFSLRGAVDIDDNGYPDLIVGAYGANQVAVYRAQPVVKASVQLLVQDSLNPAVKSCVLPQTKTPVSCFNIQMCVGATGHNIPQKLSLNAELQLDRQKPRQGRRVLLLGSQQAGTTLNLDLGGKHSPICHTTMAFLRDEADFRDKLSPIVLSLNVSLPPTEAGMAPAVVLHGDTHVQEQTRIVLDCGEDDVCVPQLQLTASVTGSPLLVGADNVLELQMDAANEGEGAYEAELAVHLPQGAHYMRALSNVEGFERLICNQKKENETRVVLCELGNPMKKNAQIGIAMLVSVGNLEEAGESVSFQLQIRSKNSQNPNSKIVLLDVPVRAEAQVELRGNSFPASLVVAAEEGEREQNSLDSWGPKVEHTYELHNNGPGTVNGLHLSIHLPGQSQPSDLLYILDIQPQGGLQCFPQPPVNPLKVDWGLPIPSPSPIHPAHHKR
# T1 sequence (P08514 891-1039 limits assumed): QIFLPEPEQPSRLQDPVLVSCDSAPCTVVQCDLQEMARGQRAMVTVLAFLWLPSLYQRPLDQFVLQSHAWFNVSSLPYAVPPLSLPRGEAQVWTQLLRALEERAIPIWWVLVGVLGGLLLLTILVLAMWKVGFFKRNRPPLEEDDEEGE
row,IC50 [nM],Compound
1,5,NCCC(=O)Nc1ccc2nc(N3CCNCC3)[nH]c(=O)c2c1
2,2.2,NCCCC(=O)Nc1ccc2nc(N3CCNCC3)[nH]c(=O)c2c1
3,3.8,O=C(Nc1ccc2nc(N3CCNCC3)[nH]c(=O)c2c1)C1CCNCC1

# Molecular target: T1, Integrin alpha-IIb/beta-3
# Assay: Inhibition of FITC-labeled fibrinogen binding to integrin alpha2bbeta3 open form in human washed platelets
# In short: as §1
row,IC50 [nM],Compound
1,79,CCCCS(=O)(=O)N[C@H](CNC(=O)CCNC(=O)c1ccc2c(c1)CNCC2)C(=O)O
2,62,CCCCS(=O)(=O)N[C@@H](CNC(=O)CCNC(=O)c1ccc2c(c1)CNCC2)C(=O)O
3,0.22,O=C(CCNC(=O)c1ccc2c(c1)CNCC2)NC[C@H](NS(=O)(=O)c1ccccc1)C(=O)O
4,0.96,O=C(CCNC(=O)c1ccc2c(c1)CNCC2)NC[C@@H](NS(=O)(=O)c1ccccc1)C(=O)O

# Molecular target: T1, Integrin alpha-IIb/beta-3
# Assay: Antagonist activity against integrin alpha2bbeta3 in human platelet rich plasma
# In short: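 Human platelet-rich plasma, aggregation induced by ADP and followed by Born's light-transmission method. Inhibition of aggregation by the test compound is reported as IC50. Pure enantiomers tested.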
row,Compound,IC50 [nM]
1,CCc1nn2c(=O)cc(N3CCNCC3)nc2s1,13000
2,N=C(N)c1ccc2cc(OC(=O)c3ccc(N=C(N)N)cc3)ccc2c1 [NAFAMOSTAT],12500
